Laboratory results published in ChEMBL document CHEMBL1123362, “Resolution, absolute configuration, and cholinergic enantioselectivity of (+)- and (-)-cis-2-methyl-5-[(dimethylamino)methyl]-1,3-oxathiolane methiodide” (1986).
Where “and” joins values, the source holds several entries; their conditions need not be identical. Equal values may be shown once.

Assays:
[1] = Compound was evaluated for the ratio of ED50 of nicotinic agonist (N) and ED50 of muscarinic agonist (M); format: functional
[2] = Equipotent molar ratio (EPMR) between ED50 and ED50 of carbachol calculated through the regression of the angular transformant of the fractional log concentration of agonist; format: functional
[3] = Potency was evaluated on frog rectus abdominis; format: functional, Rectus abdominis muscle
[4] = species on record: Cavia porcellus; assay: Potency was evaluated on guinea pig ileum; format: functional
In short: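 Isolated ileum strip in aerated (O₂ with 5% CO₂) Tyrode-type salt solution (glucose 5 mM) at 37 °C. Isotonic contractions recorded at 1 g loading tension. After 30 min equilibration, cumulative concentration-response curves were run without reaching supramaximal concentrations. Potency expressed as equipotent molar ratio versus carbachol. EPMR averages compared by t-test (p < 0.05).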

SMILES	Ratio [1]	Ratio [2]	ED50 [3]	ED50 [4]
C[C@H]1O[C@H](CN(C)C)CS1 (stereo in doubt; (-)-10) [listing 1 of 2 here]	26.6	2 and 2.8	–	–
C[C@H]1O[C@H](CN(C)C)CS1 (racemic) [listing 1 of 2 here]	–	–	1.7e-05	2.76e-07
C[C@@H]1O[C@H](C[N+](C)(C)C)CS1 (stereo in doubt; (-)-1)	64	–	–	–
C[C@@H]1O[C@H](C[N+](C)(C)C)C[C@H]1O [MUSCARINE]	> 6300	–	>0.0005	7.94e-08
C[C@H]1O[C@H](CN(C)C)CS1 (stereo in doubt; (+)-10) [listing 1 of 2 here]	30	3 and 4.5	–	–
C[C@@H]1O[C@H](C[N+](C)(C)C)CS1 (racemic)	642	–	–	–
C[N+](C)(C)CCOC(N)=O.[Cl-] [CARBACHOL]	19.2	1	4.04e-06	2.11e-07
C[C@H]1O[C@H](CN(C)C)CS1 (stereo in doubt; (+)-10) [listing 2 of 2 here]	–	–	1.84e-05	6.13e-07
C[C@H]1O[C@H](CN(C)C)CS1 (racemic) [listing 2 of 2 here]	61.6	–	–	–
C[C@@H]1O[C@H](C[N+](C)(C)C)CS1 (stereo in doubt; (+)-1)	537	–	–	–
C[C@H]1O[C@H](CN(C)C)CS1 (stereo in doubt; (-)-10) [listing 2 of 2 here]	–	–	1.12e-05	4.2e-07
